Test results published in ChEMBL document CHEMBL4152223 (Eur J Med Chem, 2018).
Converted amounts (≈) assume the structure as drawn.

Legend:
Mycobacterium avium [1] = assay: Antimycobacterial activity against INH/RIF/OFX resistant Mycobacterium avium 330/88 after 21 days; format: functional; settings: 330/88, 504 h
Mycobacterium kansasii [2] = assay: Antimycobacterial activity against Mycobacterium kansasii 6509/96 after 7 days; format: functional; settings: 6509/96, 168 h
Mycobacterium kansasii [3] = assay: Antimycobacterial activity against Mycobacterium kansasii 6509/96 after 21 days; format: functional; settings: 6509/96, 504 h
[4] = tested on: Mycobacterium tuberculosis; assay: Antimycobacterial activity against Mycobacterium tuberculosis H37Rv after 21 days; format: functional; settings: 504 h
HepG2 = assay: Cytotoxicity against human HepG2 cells assessed as reduction in cell viability by MTS assay; format: cell-based
How it was run: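 HepG2 human hepatocellular carcinoma cells (passage 2-4) were cultured in Eagle's MEM with 10% FBS, 1% L-glutamine and non-essential amino acids. Compounds were dissolved in DMSO and tested in triplicate at eight concentrations. Viability was read by colorimetric MTS tetrazolium reduction. Controls were 100% viability and 0% viability (10% DMSO). IC50 is the concentration reducing viability to 50% of control.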

Mycobacterium kansasii [5] = assay: Antimycobacterial activity against Mycobacterium kansasii 6509/96 after 14 days; format: functional; settings: 6509/96, 336 h
Mycobacterium kansasii [6] = assay: Antimycobacterial activity against Mycobacterium kansasii 235/80 after 21 days; format: functional; settings: 235/80, 504 h
[7] = tested on: Mycobacterium tuberculosis; assay: Antimycobacterial activity against Mycobacterium tuberculosis H37Rv after 14 days; format: functional; settings: 336 h
Mycobacterium kansasii [8] = assay: Antimycobacterial activity against Mycobacterium kansasii 235/80 after 7 days; format: functional; settings: 235/80, 168 h
Mycobacterium kansasii [9] = assay: Antimycobacterial activity against Mycobacterium kansasii 235/80 after 14 days; format: functional; settings: 235/80, 336 h
Mycobacterium avium [10] = assay: Antimycobacterial activity against INH/RIF/OFX resistant Mycobacterium avium 330/88 after 14 days; format: functional; settings: 330/88, 336 h
[11] = Selectivity index, ratio of IC50 for human HepG2 cells to MIC for Mycobacterium tuberculosis H37Rv after 14 days; format: toxicity; settings: read-out: Selectivity Index
How it was run: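 SI is calculated as HepG2 IC50 divided by MIC. HepG2 cells (passage 2-4) were grown in EMEM with 10% FBS, L-glutamine and non-essential amino acids. Compounds in DMSO were tested in triplicate at eight concentrations, and viability was read by MTS tetrazolium reduction. IC50 is the concentration reducing viability to 50% of control. 10% DMSO served as the 0% viability control.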

SMILES | MIC (Mycobacterium avium [1]) | MIC (Mycobacterium kansasii [2]) | MIC (Mycobacterium kansasii [3]) | MIC [4] | IC50 (HepG2) | MIC (Mycobacterium kansasii [5]) | MIC (Mycobacterium kansasii [6]) | MIC [7] | MIC (Mycobacterium kansasii [8]) | MIC (Mycobacterium kansasii [9]) | MIC (Mycobacterium avium [10]) | selectivity ratio at 336 h [11]
CCCCCCCCCCCCCCNC(=O)NNC(=O)c1ccncc1 | 125 µM (≈ 47.1 µg/mL) | 32 µM (≈ 12 µg/mL) | 62.5 µM (≈ 23.5 µg/mL) | 62.5 µM (≈ 23.5 µg/mL) | > 50 µM | 62.5 µM (≈ 23.5 µg/mL) | 62.5 µM (≈ 23.5 µg/mL) | 32 µM (≈ 12 µg/mL) | 32 µM (≈ 12 µg/mL) | 62.5 µM (≈ 23.5 µg/mL) | 125 µM (≈ 47.1 µg/mL) | 
CCCCCCCCCCCCNC(=O)NNC(=O)c1ccncc1 | 62.5 µM (≈ 21.8 µg/mL) | 62.5 µM (≈ 21.8 µg/mL) | 62.5 µM (≈ 21.8 µg/mL) | 32 µM (≈ 11.2 µg/mL) | > 50 µM | 62.5 µM (≈ 21.8 µg/mL) | 125 µM (≈ 43.6 µg/mL) | 32 µM (≈ 11.2 µg/mL) | 32 µM (≈ 11.2 µg/mL) | 62.5 µM (≈ 21.8 µg/mL) | 32 µM (≈ 11.2 µg/mL) | 
CCCCNc1nnc(-c2ccncc2)o1 | > 1000 µM | 1000 µM (≈ 218 µg/mL) | 1000 µM (≈ 218 µg/mL) | 500 µM (≈ 109 µg/mL) |  | 1000 µM (≈ 218 µg/mL) | 1000 µM (≈ 218 µg/mL) | 250 µM (≈ 54.6 µg/mL) | 500 µM (≈ 109 µg/mL) | 1000 µM (≈ 218 µg/mL) | > 1000 µM | 
CCCCCCCCCCCCCCCCNc1nnc(-c2ccncc2)o1 | 250 µM (≈ 96.6 µg/mL) | 250 µM (≈ 96.6 µg/mL) | 500 µM (≈ 193 µg/mL) | 250 µM (≈ 96.6 µg/mL) |  | 500 µM (≈ 193 µg/mL) | 500 µM (≈ 193 µg/mL) | 250 µM (≈ 96.6 µg/mL) | 250 µM (≈ 96.6 µg/mL) | 500 µM (≈ 193 µg/mL) | 250 µM (≈ 96.6 µg/mL) | 
CCCCCCCNc1nnc(-c2ccncc2)o1 | 500 µM (≈ 130 µg/mL) | 250 µM (≈ 65.1 µg/mL) | 500 µM (≈ 130 µg/mL) | 125 µM (≈ 32.5 µg/mL) |  | 500 µM (≈ 130 µg/mL) | 500 µM (≈ 130 µg/mL) | 125 µM (≈ 32.5 µg/mL) | 250 µM (≈ 65.1 µg/mL) | 500 µM (≈ 130 µg/mL) | 500 µM (≈ 130 µg/mL) | 
CCCCCCCCCCCCCCCCCCNC(=O)NNC(=O)c1ccncc1 | 250 µM (≈ 108 µg/mL) | 250 µM (≈ 108 µg/mL) | 250 µM (≈ 108 µg/mL) | 250 µM (≈ 108 µg/mL) | > 50 µM | 250 µM (≈ 108 µg/mL) | 250 µM (≈ 108 µg/mL) | 250 µM (≈ 108 µg/mL) | 250 µM (≈ 108 µg/mL) | 250 µM (≈ 108 µg/mL) | 250 µM (≈ 108 µg/mL) | 
CCCNc1nnc(-c2ccncc2)o1 | > 1000 µM | 1000 µM (≈ 204 µg/mL) | 1000 µM (≈ 204 µg/mL) | 500 µM (≈ 102 µg/mL) |  | 1000 µM (≈ 204 µg/mL) | 1000 µM (≈ 204 µg/mL) | 500 µM (≈ 102 µg/mL) | 500 µM (≈ 102 µg/mL) | 1000 µM (≈ 204 µg/mL) | > 1000 µM | 
CCCCCCCNC(=O)NNC(=O)c1ccncc1 | 250 µM (≈ 69.6 µg/mL) | 125 µM (≈ 34.8 µg/mL) | 250 µM (≈ 69.6 µg/mL) | 62.5 µM (≈ 17.4 µg/mL) | > 500 µM | 250 µM (≈ 69.6 µg/mL) | 125 µM (≈ 34.8 µg/mL) | 32 µM (≈ 8.91 µg/mL) | 62.5 µM (≈ 17.4 µg/mL) | 125 µM (≈ 34.8 µg/mL) | 250 µM (≈ 69.6 µg/mL) | 
CCCCCCCCCCCNc1nnc(-c2ccncc2)o1 | 500 µM (≈ 158 µg/mL) | 125 µM (≈ 39.6 µg/mL) | 250 µM (≈ 79.1 µg/mL) | 32 µM (≈ 10.1 µg/mL) | 172 µM | 125 µM (≈ 39.6 µg/mL) | 32 µM (≈ 10.1 µg/mL) | 32 µM (≈ 10.1 µg/mL) | 8 µM (≈ 2.53 µg/mL) | 16 µM (≈ 5.06 µg/mL) | 500 µM (≈ 158 µg/mL) | 5.4
CCCCCCCCCCCCCCCNC(=O)NNC(=O)c1ccncc1 | 125 µM (≈ 48.8 µg/mL) | 62.5 µM (≈ 24.4 µg/mL) | 125 µM (≈ 48.8 µg/mL) | 62.5 µM (≈ 24.4 µg/mL) | > 75 µM | 62.5 µM (≈ 24.4 µg/mL) | 62.5 µM (≈ 24.4 µg/mL) | 32 µM (≈ 12.5 µg/mL) | 32 µM (≈ 12.5 µg/mL) | 62.5 µM (≈ 24.4 µg/mL) | 125 µM (≈ 48.8 µg/mL) | 
CCCCCCCCCCNC(=O)NNC(=O)c1ccncc1 | 500 µM (≈ 160 µg/mL) | 125 µM (≈ 40.1 µg/mL) | 250 µM (≈ 80.1 µg/mL) | 32 µM (≈ 10.3 µg/mL) | > 250 µM | 250 µM (≈ 80.1 µg/mL) | 125 µM (≈ 40.1 µg/mL) | 16 µM (≈ 5.13 µg/mL) | 32 µM (≈ 10.3 µg/mL) | 62.5 µM (≈ 20 µg/mL) | 500 µM (≈ 160 µg/mL) | 
CNc1nnc(-c2ccncc2)o1 | > 1000 µM | 1000 µM (≈ 176 µg/mL) | 1000 µM (≈ 176 µg/mL) | 500 µM (≈ 88.1 µg/mL) |  | 1000 µM (≈ 176 µg/mL) | > 1000 µM | 500 µM (≈ 88.1 µg/mL) | 500 µM (≈ 88.1 µg/mL) | 1000 µM (≈ 176 µg/mL) | > 1000 µM | 
CCCCCCCCCCCNC(=O)NNC(=O)c1ccncc1 | 125 µM (≈ 41.8 µg/mL) | 62.5 µM (≈ 20.9 µg/mL) | 125 µM (≈ 41.8 µg/mL) | 62.5 µM (≈ 20.9 µg/mL) | > 50 µM | 125 µM (≈ 41.8 µg/mL) | 62.5 µM (≈ 20.9 µg/mL) | 32 µM (≈ 10.7 µg/mL) | 16 µM (≈ 5.35 µg/mL) | 32 µM (≈ 10.7 µg/mL) | 125 µM (≈ 41.8 µg/mL) | 
CCCCCCCCCCCCCCNc1nnc(-c2ccncc2)o1 | 250 µM (≈ 89.6 µg/mL) | 250 µM (≈ 89.6 µg/mL) | 250 µM (≈ 89.6 µg/mL) | 250 µM (≈ 89.6 µg/mL) |  | 250 µM (≈ 89.6 µg/mL) | 250 µM (≈ 89.6 µg/mL) | 250 µM (≈ 89.6 µg/mL) | 250 µM (≈ 89.6 µg/mL) | 250 µM (≈ 89.6 µg/mL) | 250 µM (≈ 89.6 µg/mL) | 
CCCCCCCCCCCCCCCNc1nnc(-c2ccncc2)o1 | 500 µM (≈ 186 µg/mL) | 125 µM (≈ 46.6 µg/mL) | 250 µM (≈ 93.1 µg/mL) | 125 µM (≈ 46.6 µg/mL) |  | 250 µM (≈ 93.1 µg/mL) | 250 µM (≈ 93.1 µg/mL) | 125 µM (≈ 46.6 µg/mL) | 62.5 µM (≈ 23.3 µg/mL) | 125 µM (≈ 46.6 µg/mL) | 250 µM (≈ 93.1 µg/mL) | 
